PG9 binder: binders of HIV-1 gp120 antibody PG9, primary screen, biochemical, TR-FRET; inhibition, % at 6.7 µM; AID 624416, 2012; TR-FRET gp120-PG9 antibody binding; 360,000 tested, 0.43% active; in the data active means inhibition above about 8.5%
Neddylation inh: inhibitors of cullin neddylation, primary screen, biochemical, TR-FRET, uHTS, NAE and Ubc12 | calls only at 25 µM | 360,000 tested, 0.58% active | NEDD8-conjugating enzyme Ubc12 (Homo sapiens) + NEDD8-activating enzyme E1 regulatory …; in the data active means inhibition above about 36%
NR2E3 ag-1: inhibitors of NR2E3-RetCOR corepressor binding, primary screen, NR2E3 agonist project, biochemical, TR-FRET, GST-NR2E3, biotin-RetCOR | Photoreceptor-specific nuclear receptor (Homo sapiens), Q9Y5X4 | 1536-well | inhibition of corepressor binding, % at 4.78 µM | 320,000 tested, 0.12% active | AID 2300, 2010;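 active means percent inhibition above the cutoff of mean plus 3 SD of all tested compounds, set per screening campaign, cut at about 20% in these data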
Target sequence (Q9Y5X4 whole entry, looked up): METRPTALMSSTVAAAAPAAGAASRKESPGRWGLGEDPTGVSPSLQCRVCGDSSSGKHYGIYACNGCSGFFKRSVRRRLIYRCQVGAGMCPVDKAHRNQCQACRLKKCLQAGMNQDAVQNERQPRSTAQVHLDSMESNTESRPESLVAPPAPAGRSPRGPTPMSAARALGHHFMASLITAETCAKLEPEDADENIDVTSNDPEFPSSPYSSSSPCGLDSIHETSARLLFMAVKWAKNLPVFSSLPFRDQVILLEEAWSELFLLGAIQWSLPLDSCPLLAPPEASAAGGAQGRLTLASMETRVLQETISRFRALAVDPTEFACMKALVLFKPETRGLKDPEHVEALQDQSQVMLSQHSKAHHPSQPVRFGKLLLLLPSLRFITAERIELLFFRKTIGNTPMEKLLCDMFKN
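Material: NR2E3–RetCOR corepressor complex | Quantity: 1.35 nM GST-tagged NR2E3 final | Schedule: 5 h at 4 °C | Replication: Singlicate compound wells | Reagent: RetCOR corepressor, biotinylated, 7 nM | Controls: Biotin wells as high control, 0.6% DMSO wells as low control | Signal: TR-FRET, Eu(K)-anti-GST donor, streptavidin-D2 acceptor, ex 340, em 617/671 nm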
Rev-erbA mod: modulators of Rev-erb alpha DNA binding, primary screen, biochemical, FITC-DNA, fluorescence polarization, uHTS; 370,000 tested, 0.79% active; activity, % at 10 µM; AID 1259318, 2017; Nuclear receptor subfamily 1 group D member 1 (Homo sapiens), P20393; Rev-erbα–FITC-DNA binding, 90 min;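 active means activity above about 14%, limit read from the data; passing the limit was not always enough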
NR2E3 ag-2: NR2E3 agonists in two-hybrid cells, primary screen, cell-based, luminescence, CHO-S, Gal4-NCOR/VP16-NR2E3; inhibition of corepressor binding, % at 3.98 µM; 360,000 tested, 0.35% active; Photoreceptor-specific nuclear receptor (Homo sapiens), Q9Y5X4; luciferase; AID 602229, 2012;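 active means inhibition above the mean of all tested compounds plus 3 SD, cut at about 70% in these data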;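 further: higher means lower luciferase signal from less NR2E3 corepressor binding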
PG9 bind confirm: binders of anti-gp120 antibody PG9, confirmation, biochemical, TR-FRET. TR-FRET PG9 antibody binding. 1,500 tested, 90% active. inhibition, % at 6.7 µM. shares compounds with PG9 binder; in the data active means inhibition above about 9%
PGV04 Ab binding: binders of control antibody PGV04, counter-screen for PG9 antibody binder project, biochemical, TR-FRET, distinct HIV envelope site; TR-FRET PGV04 antibody-gp120 binding; inhibition, % at 6.7 µM; shares compounds with PG9 binder; 1,500 tested, 95% active; in the data active means inhibition above about 9.5%
NR1D1 mod conf: modulators of Rev-erb alpha DNA binding, confirmation, biochemical, FITC-DNA, fluorescence polarization, single point; AID 1259319, 2017; shares compounds with Rev-erbA mod; 90 min; activation, % at 25 µM; 3,000 tested, 61% active;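 active means activation at or above a set limit, or at least 3 SD above the negative control mean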
RORg counter: modulation of RORgamma DNA binding, dose response, counter-screen for Rev-erb alpha modulator project, biochemical, fluorescence polarization, FITC-DNA. shares compounds with Rev-erbA mod. IC50, µM. purified RORgamma protein-FITC-DNA binding. 910 tested, 8% active;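 active means Compounds whose fitted half-maximal concentration for disrupting protein-DNA binding is below 10 micromolar; the record names Rev-erb in its text, so the target is in doubt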
Large screens that a line does not name were inactive (follow-up assays come after a bar, where shown). Rows were chosen to be rich in hits. Some 2% of all compounds tested hit in one or more screens of this group.

CCOC(=O)c1cc(C#N)c(NCc2ccccc2)nc1C	none
O=C(COc1ccc2ccccc2c1Br)NNC(=O)Nc1ccccc1	PG9 binder 37, Rev-erbA mod 281 | PG9 bind confirm 41 | PGV04 Ab binding 48 | NR1D1 mod conf 381 | RORg counter 4
O=c1cc(-c2ccccc2)[nH]c2nc3ccccc3n12	PG9 binder 13, Rev-erbA mod 24 (not shown: Neddylation inh) | PG9 bind confirm 20 | PGV04 Ab binding 32 | NR1D1 mod conf 17
CC(CC(=O)Nc1ccc2c(c1)c(=O)n(C)n2-c1ccc2ccccc2c1)C(F)(F)F (centres undefined)	PG9 binder 24, Rev-erbA mod 20 (no result: NR2E3 ag-1) | PG9 bind confirm 17 | PGV04 Ab binding 24 | NR1D1 mod conf 22
C=CCN1C(=O)/C(=C2/Sc3ccc(OC)cc3N2C)SC1=Nc1ccccc1	none
O=C(CCN1C(=O)c2cccc3cccc(c23)C1=O)Nc1ccon1	PG9 binder 12, Rev-erbA mod 43 | PG9 bind confirm 17 | PGV04 Ab binding 36 | NR1D1 mod conf 30
CN(C)C(=O)CCc1ccc2c3c([nH]c2c1)[C@]1(CCc2ccccc2)[C@@H](C(=O)N2CCCCC2)C[C@H](CC(=O)NC(C)(C)C)C(=O)N1CC3	none (no result: NR2E3 ag-1)
COC(=O)c1cccc(NC(=O)CSc2nnc(C3CC3)n2C)c1	none
Cn1nc(CC(=O)NCc2cccc3ccccc23)c2ccccc2c1=O	none
N#Cc1c(N)nc2c3c(sc(=N)c2c1N)NC(=O)CC3c1c(F)cccc1Cl (centres undefined)	PG9 binder 17, Rev-erbA mod 58 | PG9 bind confirm 22 | PGV04 Ab binding 30 | NR1D1 mod conf 62 | RORg counter 2.9
CCc1nc(Nc2cc(OC)ccc2OC)c2oc3ccccc3c2n1	PG9 binder 13, Rev-erbA mod 22 | PG9 bind confirm 20 | PGV04 Ab binding 25 | NR1D1 mod conf inactive
C=CCn1c(SCC(=O)Nc2sccc2C#N)nc2sc(C)c(C)c2c1=O	PG9 binder 11, Rev-erbA mod 97 | PG9 bind confirm 26 | PGV04 Ab binding 44 | NR1D1 mod conf 63 | RORg counter inactive
C[C@H](CO)N1C[C@H](C)[C@H](CN(C)C(=O)Nc2cccc(F)c2)Oc2cc(Br)ccc2S1(=O)=O	none (no result: Neddylation inh, NR2E3 ag-1, NR2E3 ag-2)
COc1ccc(NC(=O)CSc2nnc(-c3cccs3)n2-c2ccccc2)cc1	PG9 binder 22, Rev-erbA mod 25 | PG9 bind confirm 33 | PGV04 Ab binding 57 | NR1D1 mod conf 21
Cn1c(C(=O)NN)cc2cc(OCc3ccccc3)ccc21	none
CC(C)(C)NC(=O)[C@H](c1cccnc1)N(C(=O)c1ccco1)c1ccc(C(C)(C)C)cc1	none (no result: PG9 binder, Neddylation inh, NR2E3 ag-1, NR2E3 ag-2)
Nc1c(S(=O)(=O)c2cccc(Cl)c2)c2nc3ccccc3nc2n1CCN1CCOCC1	PG9 binder 11, Rev-erbA mod 32 | PG9 bind confirm inactive | PGV04 Ab binding inactive | NR1D1 mod conf inactive
CCCN(C(=O)CSc1cc(-c2ccccc2)c2ccc(OC)cc2n1)C1CCS(=O)(=O)C1 (centres undefined)	none
COc1ccccc1NS(=O)(=O)c1cccc(C(=O)N/N=C/c2ccc([N+](=O)[O-])o2)c1	none (no result: NR2E3 ag-1)
COc1ccc(CCNC(=O)c2cccc(S(=O)(=O)N3CCCC3)c2)cc1OC	none
COC(=O)c1c(-c2ccccc2)csc1NC(=O)c1ccco1	PG9 binder 17, Rev-erbA mod 19 (not shown: Neddylation inh) | PG9 bind confirm 9.8 | PGV04 Ab binding 14 | NR1D1 mod conf inactive
C[C@@H]1CN([C@@H](C)CO)C(=O)CCCn2nncc2CO[C@@H]1CN(C)C(=O)C1CCCCC1	none (no result: NR2E3 ag-1)
CCC(C)NC(=O)CSc1nnc(-c2cc(OC)c(OC)c(OC)c2)o1 (centres undefined)	none (no result: PG9 binder, Neddylation inh, NR2E3 ag-1, NR2E3 ag-2)
COc1ccc(C(=O)Cn2cnc3ccc(Cl)cc3c2=O)cc1F	PG9 binder 21, Rev-erbA mod 33 | PG9 bind confirm 36 | PGV04 Ab binding 48 | NR1D1 mod conf 32 | RORg counter inactive
CCOc1ccc(C(=O)OCC(=O)Nc2cc(C)on2)cc1OCC	PG9 binder 22, Rev-erbA mod 58 | PG9 bind confirm inactive | PGV04 Ab binding 16 | NR1D1 mod conf 31
N#Cc1c(N)nc2c3c(sc(=N)c2c1N)NC(=O)CC3c1ccccc1 (centres undefined)	PG9 binder 57, Rev-erbA mod 29 | PG9 bind confirm 55 | PGV04 Ab binding 71 | NR1D1 mod conf 41 | RORg counter inactive
Cc1c(C#N)c(N)nc2c3c(sc12)NC(=O)CC3c1ccc(Cl)cc1 (centres undefined)	PG9 binder 18, Rev-erbA mod 65 | PG9 bind confirm 16 | PGV04 Ab binding 33 | NR1D1 mod conf 45 | RORg counter inactive
O=C(CSc1ncnc2c1oc1ccccc12)NC1CCCCC1	none
O=c1c2[nH]c3ccc(Cl)cc3c2ncn1CCN1CCCCC1	none
CC(C)C(=O)NC(c1ccccc1)c1cc([N+](=O)[O-])c2cccnc2c1O (centres undefined)	none
Fc1ccc(NC(=S)Nc2ccc3nccnc3c2)cc1	none
CCOc1ccc(OCCSc2nc3ccccc3c(=O)[nH]2)cc1	PG9 binder 39, Rev-erbA mod 26 | PG9 bind confirm 37 | PGV04 Ab binding 52 | NR1D1 mod conf inactive
Cc1nc(SCc2ccc(F)cc2)c2oc3ccccc3c2n1	none
O=C(NCc1ccco1)c1ccccc1NS(=O)(=O)c1ccc(Cl)s1	none
COc1cc(NC(=O)CSc2nc3ccccc3cc2C)c(C(=O)O)cc1OC	none
CCc1ccc(NC(=O)CSc2nc3ncc(Br)cc3[nH]2)cc1	PG9 binder 11, Rev-erbA mod 59 | PG9 bind confirm 27 | PGV04 Ab binding 38 | NR1D1 mod conf 52 | RORg counter inactive
Cc1cc(C)c2c(N)c(C(=O)Nc3ccccc3Br)sc2n1	PG9 binder 9.1, Rev-erbA mod 38 (not shown: Neddylation inh) | PG9 bind confirm 23 | PGV04 Ab binding 38 | NR1D1 mod conf 28
CCCC1CCC2(CC1)CCC2OC(=S)Nc1cccc(I)c1 (centres undefined)	none (no result: PG9 binder, Neddylation inh, NR2E3 ag-1, NR2E3 ag-2)
